Assay results: ChEMBL document CHEMBL1153199, “Fluconazole analogues containing 2H-1,4-benzothiazin-3(4H)-one or 2H-1,4-benzoxazin-3(4H)-one moieties, a novel class of anti-Candida agents” (2010)
Values after ≈ are worked out from the molar mass of the structure shown. Active and inactive are the calls of the source. No cut-off for these calls is given here.

Experiments:
Assay type in all cases: functional
Candida albicans [1] = assay: Antifungal activity against Candida albicans ATCC 24433 after 48 hrs by broth microdilution method
How it was run: (§1)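 Broth microdilution run per CLSI M27-A2 in RPMI 1640 buffered to pH 7.0 with MOPS. Fluconazole and amphotericin B served as reference drugs. Endpoints were read after 48 h, visually or by spectrophotometer where needed. MIC was taken as the concentration giving 50% inhibition relative to the positive control.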

Aspergillus niger = assay: Antifungal activity against Aspergillus niger ATCC 16404 after 48 hrs by broth microdilution method
Fusarium proliferatum = assay: Antifungal activity against Fusarium proliferatum ATCC 10052 after 48 hrs by broth microdilution method
Candida albicans [2] = assay: Antifungal activity against Candida albicans ATCC 2091 after 48 hrs by broth microdilution method; conditions: ATCC 2091, 48 h; how it was run: as §1
Candida albicans [3] = assay: Antifungal activity against Candida albicans ATCC 90028 after 48 hrs by broth microdilution method; conditions: ATCC 90028, 48 h; how it was run: as §1
Nakaseomyces glabratus = assay: Antifungal activity against Candida glabrata ATCC 90030 after 48 hrs by broth microdilution method; conditions: ATCC 90030, 48 h; how it was run: as §1
Pichia kudriavzevii = assay: Antifungal activity against Candida krusei ATCC 6258 after 48 hrs by broth microdilution method; conditions: ATCC 6258, 48 h
How it was run: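 Broth microdilution MIC per CLSI M27-A2 in RPMI 1640 buffered to pH 7.0 with MOPS. End points were read at 48 h, visually or by spectrophotometer where needed. For fluconazole and the synthetic compounds, MIC was the concentration giving 50% inhibition relative to the positive control. Fluconazole and amphotericin B served as positive controls.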

Candida tropicalis = assay: Antifungal activity against Candida tropicalis ATCC 750 after 48 hrs by broth microdilution method; conditions: ATCC 750, 48 h; how it was run: as §1
Candida albicans [4] = assay: Antifungal activity against Candida albicans ATCC 10231 after 48 hrs by broth microdilution method; conditions: ATCC 10231, 48 h; how it was run: as §1

Structure (SMILES)	MIC (Candida albicans [1]; ATCC 24433, 48 h)	MIC (Aspergillus niger)	MIC (Fusarium proliferatum)	MIC (Candida albicans [2])	MIC (Candida albicans [3])	MIC (Nakaseomyces glabratus)	MIC (Pichia kudriavzevii)	MIC (Candida tropicalis)	MIC (Candida albicans [4])	MIC (Candida albicans [1])	MIC (Aspergillus niger; ATCC 16404, 48 h)	MIC (Fusarium proliferatum; ATCC 10052, 48 h)
COc1ccc2c(c1)SCC(=O)N2CC(O)(Cn1cncn1)c1ccc(F)cc1F (stereo not drawn)	4 µg/mL (≈ 9.25 µM)	inactive	inactive									
O=C1CSc2cc(Br)ccc2N1CC(O)(Cn1cncn1)c1ccc(F)cc1F (stereo not drawn)	1 µg/mL (≈ 2.08 µM)	inactive	inactive									
O=C1CSc2ccccc2N1CC(O)(Cn1cncn1)c1ccc(F)cc1F (stereo not drawn)	0.03 µg/mL (≈ 0.0745 µM)	inactive	inactive	0.12 µg/mL (≈ 0.298 µM)	0.03 µg/mL (≈ 0.0745 µM)	0.06 µg/mL (≈ 0.149 µM)	4 µg/mL (≈ 9.94 µM)	0.5 µg/mL (≈ 1.24 µM)	0.12 µg/mL (≈ 0.298 µM)			
Cc1ccc2c(c1)SCC(=O)N2CC(O)(Cn1cncn1)c1ccc(F)cc1F (stereo not drawn)	2 µg/mL (≈ 4.8 µM)	inactive	inactive									
O=C1COc2ccc(Cl)cc2N1CC(O)(Cn1cncn1)c1ccc(Br)cc1 (stereo not drawn)	4 µg/mL (≈ 8.63 µM)	inactive	inactive									
CC(=O)c1ccc2c(c1)N(CC(O)(Cn1cncn1)c1ccc(F)cc1F)C(=O)CO2 (stereo not drawn)		inactive	inactive							inactive		
O=C1COc2ccccc2N1CC(O)(Cn1cncn1)c1ccc(F)cc1F (stereo not drawn)	0.5 µg/mL (≈ 1.29 µM)	inactive	inactive	0.25 µg/mL (≈ 0.647 µM)	0.12 µg/mL (≈ 0.311 µM)	0.25 µg/mL (≈ 0.647 µM)	16 µg/mL (≈ 41.4 µM)	2 µg/mL (≈ 5.18 µM)	0.5 µg/mL (≈ 1.29 µM)			
COc1ccc2c(c1)SCC(=O)N2CC(O)(Cn1cncn1)c1ccc(Br)cc1 (stereo not drawn)	2 µg/mL (≈ 4.21 µM)	inactive	inactive									
O=C1COc2ccc(Cl)cc2N1CC(O)(Cn1cncn1)c1ccc(F)cc1 (stereo not drawn)	16 µg/mL (≈ 39.7 µM)	inactive	inactive									
O=C1CSc2cc(Cl)ccc2N1CC(O)(Cn1cncn1)c1ccc(F)cc1F (stereo not drawn)	1 µg/mL (≈ 2.29 µM)	inactive	inactive									
COc1ccc2c(c1)SCC(=O)N2CC(O)(Cn1cncn1)c1ccc(F)cc1 (stereo not drawn)	8 µg/mL (≈ 19.3 µM)	inactive	inactive									
CC(=O)c1ccc2c(c1)N(CC(O)(Cn1cncn1)c1ccc(Br)cc1)C(=O)CO2 (stereo not drawn)	32 µg/mL (≈ 67.9 µM)	inactive	inactive									
C[C@@H]1[C@H](O)[C@@H](C)/C=C/C=C/C=C/C=C/C=C/C=C/C=C/[C@H](O[C@@H]2O[C@H](C)[C@@H](O)[C@H](N)[C@@H]2O)C[C@@H]2O[C@](O)(C[C@@H](O)C[C@@H](O)[C@H](O)CC[C@@H](O)C[C@@H](O)CC(=O)O[C@H]1C)C[C@H](O)[C@H]2C(=O)O [AMPHOTERICIN B]	0.25 µg/mL (≈ 0.271 µM)			0.5 µg/mL (≈ 0.541 µM)	0.5 µg/mL (≈ 0.541 µM)	0.25 µg/mL (≈ 0.271 µM)	0.5 µg/mL (≈ 0.541 µM)	0.5 µg/mL (≈ 0.541 µM)	0.5 µg/mL (≈ 0.541 µM)		1 µg/mL (≈ 1.08 µM)	2 µg/mL (≈ 2.16 µM)
O=C1COc2ccc([N+](=O)[O-])cc2N1CC(O)(Cn1cncn1)c1ccc(F)cc1F (stereo not drawn)	32 µg/mL (≈ 74.2 µM)	inactive	inactive									
OC(Cn1cncn1)(Cn1cncn1)c1ccc(F)cc1F [FLUCONAZOLE]	0.25 µg/mL (≈ 0.816 µM)			0.5 µg/mL (≈ 1.63 µM)	0.5 µg/mL (≈ 1.63 µM)	4 µg/mL (≈ 13.1 µM)	64 µg/mL (≈ 209 µM)	2 µg/mL (≈ 6.53 µM)	1 µg/mL (≈ 3.27 µM)		128 µg/mL (≈ 418 µM)	> 128 µg/mL
O=C1COc2ccc(Cl)cc2N1CC(O)(Cn1cncn1)c1ccc(F)cc1F (stereo not drawn)	8 µg/mL (≈ 19 µM)	inactive	inactive									
O=C1COc2ccc(Br)cc2N1CC(O)(Cn1cncn1)c1ccc(F)cc1F (stereo not drawn)	16 µg/mL (≈ 34.4 µM)	inactive	inactive									
O=C1CSc2cc(Cl)ccc2N1CC(O)(Cn1cncn1)c1ccc(F)cc1 (stereo not drawn)	2 µg/mL (≈ 4.77 µM)	inactive	inactive									
